Results published in PMC3747510 (Scientific Reports, 2013).
Residue numbers refer to the chain shown, from its start. Converted amounts (≈) assume the structure as drawn. Read-outs that look alike come from different tables or passages of the source.

How the values were obtained:
E. coli LeuRS (EcLeuRS) = E. coli LeuRS (EcLeuRS) (Escherichia coli, UniProt P07813); assay: Aminoacylation inhibition; type: biochemical
How it was run: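 Aminoacylation at 37°C with [3H]leucine, started with 4 mM ATP, in Tris-HCl pH 7.5 buffer. Each LeuRS was used at equal activity, i.e. forming 10 pmol Leu-tRNALeu in 5 min. At least six test-compound concentrations were tested. IC50 was taken from a fitted dose-response curve, as the mean of at least two independent experiments.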

E. coli = assay: Broth microdilution MIC, E. coli; type: cell-based; conditions: Escherichia coli
How it was run: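 Broth microdilution per CLSI M7-A7 in Mueller Hinton broth. About […] E. coli was exposed to serial test-compound dilutions for 24 h at 37°C. MIC was the lowest concentration suppressing visible growth. Ampicillin was used to monitor susceptibility.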

[1] = tested on: E. coli strains containing pET30a-eclrs; assay: MIC upon overexpression of EcLeuRS; type: cell-based, Escherichia coli; conditions: induced by IPTG
How it was run: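 E. coli transformants carrying pET30a-eclrs, with the empty pET30a vector strain as control. Both were induced with 10 μM IPTG and tested by broth microdilution in Mueller Hinton broth (37°C, 24 h). MICs were read as the lowest concentration without visible growth and compared between the two strains.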

SpLeuRS T252R = biological target: T1, SpLeuRS T252R (Streptococcus pneumoniae serotype 4, UniProt Q97SS0, T252R); assay: Aminoacylation by SpLeuRS T252R mutant; type: biochemical; conditions: 50 μM ZCL039
T1 sequence (Q97SS0 1-833 T252R): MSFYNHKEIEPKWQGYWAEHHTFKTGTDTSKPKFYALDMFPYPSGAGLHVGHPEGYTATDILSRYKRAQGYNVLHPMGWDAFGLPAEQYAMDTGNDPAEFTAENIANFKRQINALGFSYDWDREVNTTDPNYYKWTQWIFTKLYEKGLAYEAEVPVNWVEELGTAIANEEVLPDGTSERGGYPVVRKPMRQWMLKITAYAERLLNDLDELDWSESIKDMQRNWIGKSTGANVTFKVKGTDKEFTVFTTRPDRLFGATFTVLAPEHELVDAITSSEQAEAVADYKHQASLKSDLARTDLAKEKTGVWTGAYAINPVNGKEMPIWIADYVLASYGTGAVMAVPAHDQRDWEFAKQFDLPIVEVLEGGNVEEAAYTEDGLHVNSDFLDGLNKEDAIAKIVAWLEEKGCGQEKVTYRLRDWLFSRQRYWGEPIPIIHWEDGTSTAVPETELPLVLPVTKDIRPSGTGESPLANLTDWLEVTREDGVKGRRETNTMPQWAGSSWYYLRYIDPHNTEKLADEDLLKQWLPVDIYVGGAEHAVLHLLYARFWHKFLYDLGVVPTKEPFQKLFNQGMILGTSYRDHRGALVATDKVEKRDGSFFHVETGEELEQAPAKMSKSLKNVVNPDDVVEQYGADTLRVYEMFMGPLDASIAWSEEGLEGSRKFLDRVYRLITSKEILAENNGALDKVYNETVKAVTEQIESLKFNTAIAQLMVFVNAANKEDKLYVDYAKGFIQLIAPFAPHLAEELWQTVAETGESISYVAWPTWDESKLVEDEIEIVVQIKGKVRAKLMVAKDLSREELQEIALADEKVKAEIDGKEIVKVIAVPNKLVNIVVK
How it was run: (§1)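 Aminoacylation at 37°C, started with 4 mM ATP. Point mutants were made by site-directed mutagenesis. The MmLinker chimera has CP1 Lys226–Thr411 replaced by a nonapeptide. Means of three independent experiments.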

SpLeuRS Y332D = biological target: T2, SpLeuRS Y332D (Streptococcus pneumoniae serotype 4, UniProt Q97SS0, Y332D); assay: Aminoacylation by SpLeuRS Y332D mutant; type: biochemical; conditions: 50 μM ZCL039
T2 sequence (Q97SS0 1-833 Y332D): T1 sequence (Q97SS0 1-833 T252R) with R252T, Y332D
How it was run: as §1

Sequence of E. coli LeuRS (EcLeuRS) (P07813 whole entry): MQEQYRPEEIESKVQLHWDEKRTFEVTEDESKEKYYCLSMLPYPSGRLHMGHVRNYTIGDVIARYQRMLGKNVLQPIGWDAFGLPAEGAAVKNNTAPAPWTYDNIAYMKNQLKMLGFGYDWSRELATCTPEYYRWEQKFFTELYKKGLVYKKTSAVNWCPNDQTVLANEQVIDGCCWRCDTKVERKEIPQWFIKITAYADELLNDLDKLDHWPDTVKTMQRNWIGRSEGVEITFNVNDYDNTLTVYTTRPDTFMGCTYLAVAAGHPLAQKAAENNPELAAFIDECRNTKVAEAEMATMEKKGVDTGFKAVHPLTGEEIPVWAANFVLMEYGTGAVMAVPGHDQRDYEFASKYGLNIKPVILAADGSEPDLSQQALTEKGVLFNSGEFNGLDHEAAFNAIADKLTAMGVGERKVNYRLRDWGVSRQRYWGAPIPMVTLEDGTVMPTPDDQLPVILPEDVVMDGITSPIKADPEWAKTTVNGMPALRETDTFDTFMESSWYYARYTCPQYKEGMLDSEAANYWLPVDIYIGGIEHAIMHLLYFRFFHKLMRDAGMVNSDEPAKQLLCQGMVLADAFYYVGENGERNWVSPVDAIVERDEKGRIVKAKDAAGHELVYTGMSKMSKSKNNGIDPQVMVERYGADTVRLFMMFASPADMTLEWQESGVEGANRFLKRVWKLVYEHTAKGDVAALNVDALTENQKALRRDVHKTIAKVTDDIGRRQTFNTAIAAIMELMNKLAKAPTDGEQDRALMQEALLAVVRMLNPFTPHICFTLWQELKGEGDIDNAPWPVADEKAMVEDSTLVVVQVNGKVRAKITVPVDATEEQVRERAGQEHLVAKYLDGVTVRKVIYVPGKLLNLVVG

## OB1OCc2ccc(C(O)c3ccccc3)cc21 (stereo not shown) [ZCL039, [6-(1-phenyl-1-hydroxylmethyl)]-1,3-dihydro-1-hydroxy-2,1-benzoxaborole]
E. coli LeuRS (EcLeuRS)
  IC50: 8.25 ± 1.2 µM
E. coli LeuRS (EcLeuRS); printed as higher
  IC50 towards SpLeuRS relative to EcLeuRS: 5 fold
E. coli; 24 h, read-out: MIC, Bacteria, E. coli
  MIC: 60 µg/mL (≈ 250 µM)
E. coli; read-out: MIC, E. coli strains containing pET30a
  MIC: 60 µg/mL (≈ 250 µM)
[1]
  Increase in the MIC, pET30a-eclrs vs pET30a: over 4 fold
SpLeuRS T252R
  Effect on synthetic activity of T252R mutant: did not affect
SpLeuRS Y332D
  Effect on synthetic activity of Y332D mutant: did not affect
